An excerpt weighted towards active compounds, which were near 2.6% of everything screened.
SENP1 FRET inh – SENP1 (human) catalytic domain inhibition; Q9P0U3; recombinant SENP1 catalytic domain, CyPet-SUMO1-YPet FRET cleavage; inhibition, % at 10 µM; 360,000 tested, 0.21% active; AID 624204;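 active = inhibition at least 30% at 10 µM, raw YFP signal under a set limit, fluorescence ratio 0.5 to 1.5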;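 also: 0% = enzyme with DMSO and 100% = no enzyme wells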
Target sequence (Q9P0U3 419-644 limits assumed): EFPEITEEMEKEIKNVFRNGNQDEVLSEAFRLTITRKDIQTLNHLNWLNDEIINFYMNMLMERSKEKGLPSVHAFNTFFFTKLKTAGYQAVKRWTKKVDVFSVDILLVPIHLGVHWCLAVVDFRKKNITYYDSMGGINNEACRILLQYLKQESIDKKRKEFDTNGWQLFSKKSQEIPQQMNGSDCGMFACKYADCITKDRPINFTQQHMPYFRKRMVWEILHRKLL
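Material – human SENP1 catalytic domain · Input – SENP1 enzyme, 20 pM final · Compound dosing – single concentration of 10 µM compound, 0.5% DMSO final · Timing – enzyme reaction for 50 min at room temperature, dark · Measured by – FRET fluorescence in CFP and YFP emission channels · Control set – no-enzyme wells low, DMSO-plus-enzyme wells high control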
SENP7 block – blocks the human protease SENP7. Q9BQF6. recombinant SENP7, Z-RLRGG-aminoluciferin luminescence, 40 min. inhibition, % at 5 µM. 330,000 tested, 1.5% active. AID 434973;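 active = inhibition above about 50% at the single test dose, limit read from the data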;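 also: plate controls were DMSO with enzyme for no effect and no enzyme buffer wells for full effect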
Platelet DG rel – modulates dense granule release in human platelets; AID 1663; human platelet-rich plasma, SFLLRN dense granule ATP release, luminescence; 300,000 tested, 0.22% active; inhibition, %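 (compounds screened at 7.5 µM in platelet-rich plasma)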;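 active = mean replicate score, as percent of positive control, at or above 50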
SENP8 block-1 – blocks the human protease SENP8; Q96LD8; purified SENP8, Z-RLRGG-aminoluciferin cleavage, luminescence; inhibition, % at 10 µM; 330,000 tested, 1.2% active; AID 2540; in the data active = inhibition above about 50%
Target sequence (Q96LD8 whole entry, looked up): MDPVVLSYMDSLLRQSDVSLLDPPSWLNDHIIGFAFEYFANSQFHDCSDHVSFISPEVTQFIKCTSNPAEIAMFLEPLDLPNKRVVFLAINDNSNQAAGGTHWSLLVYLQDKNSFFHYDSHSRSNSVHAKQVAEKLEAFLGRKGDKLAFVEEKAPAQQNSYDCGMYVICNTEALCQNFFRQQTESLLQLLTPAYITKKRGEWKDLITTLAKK
SENP8 block-2 – blocks human SENP8 cleavage of Nedd8 substrate | recombinant SENP8, Nedd8 substrate fluorescence | 360,000 tested, 0.64% active | AID 602440 | inhibition, % at 20 µM; in the data active = inhibition mostly above about 40%, no sharp cut-off; inactive = mostly below about 27%
SENP6 block – inhibitors of human SENP6 protease; 330,000 tested, 1.8% active; Recombinant SENP6 catalytic domain, aminoluciferin luminescence; Q9GZR1; inhibition, % at 10 µM;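 active = inhibition above about 50% at the single tested dose, limit read from the data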;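 also: plate controls were DMSO wells with enzyme for no effect and DMSO wells lacking enzyme for full effect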
SENP8 inh conf – confirmation of human SENP8 protease inhibitors; shares compounds with SENP8 block-2; 1,400 tested, 15% active; purified SENP8, Nedd8-AMC/pro-Nedd8 cleavage fluorescence, 30 min; inhibition, % at 25 µM; AID 624319; in the data active = inhibition mostly above about 39%, no sharp cut-off; inactive = mostly below about 34%
* = called active by the depositor; . = no result given.

SMILES	SENP1 FRET inh	SENP7 block	Platelet DG rel	SENP8 block-1	SENP8 block-2	SENP6 block	SENP8 inh conf
CCN(CC)c1ncnc2c1cnn2Cc1ccc(Cl)cc1	3	5	8	1	41*	13	3
O=[N+]([O-])c1ccc2nc(-c3cccnc3)[nH]c2c1	1	7	0	24	9	42	.
Cc1c(Cl)c(C(=O)NNC(=S)NCc2ccco2)nn1C	3	-7	-2	-10	40*	-12	14
O=C(/C=C/c1ccc(Cl)cc1)N1CCN(c2ccc(Cl)cc2[N+](=O)[O-])CC1	3	1	-3	-5	43*	-25	14
Cc1cc(OCC(=O)O/N=C(\N)Cc2cccs2)ccc1Br	2	4	0	-1	13	-8	.
CCOC(=O)c1c(C)nc2c(c1-c1cc(OC)ccc1OC)C(=O)CC(C)(C)C2	-1	4	-5	-12	44*	-16	14
COc1ccc2nc3sc(C(=O)N4CCN(C)CC4)cc3cc2c1	-2	3	5	2	-289	-10	.
COCCN=c1scc(-c2ccco2)n1/N=C/c1ccc(O)c(O)c1O	14	-2	.	-3	36	-37	.
Cc1cc(C)n(-c2ccc(C(=O)OCC(=O)Nc3ccc(S(=O)(=O)N4CCCCC4)cc3)cc2)n1	1	-2	4	-11	48*	-11	17
COc1cc(/C=N/N2CCOCC2)ccc1OCc1ccc(Cl)cc1	0	6	6	4	42*	23	8
Cc1cccc(-c2cnn(-c3cccc([N+](=O)[O-])c3)c2N)c1	0	2	-2	-8	15	5	.
CCc1ccccc1NC(=O)c1cc(S(=O)(=O)N2CCCC2)c[nH]1	2	3	-16	-3	6	-8	.
CC(C)(C)OC(=O)C[C@@H]1C/C=C\C[C@@H](CC(=O)NCCO)C(=O)NC[C@H](c2ccccc2)OC1=O	1	2	.	-1	5	-9	.
O=[N+]([O-])c1ccc(CNc2ccc(Cl)cc2)s1	0	27	-7	-1	42*	19	13
Cc1cnc(C=NNC(N)=S)c2cccc(N)c12	27	.	.	.	82*	.	43*
CC1CCCN(c2cc(N(C)CCO)c([N+](=O)[O-])c3nonc23)C1 (stereo not given)	8	1	7	1	49*	-6	1
CCOC(=O)/C(=C\c1ccc([N+](=O)[O-])o1)NC(=O)c1ccccc1	1	10	-7	-4	42*	-16	22
CCOC(=O)Cn1c(=O)oc2cc(S(=O)(=O)NC(C)c3ccccc3)ccc21 (stereo not given)	4	2	-13	-1	25	1	.
C=C(C(=O)O)C1CCC2(C)CCCC(C)(O)C2C1 (stereo not given)	4	-6	2	-3	48*	-8	0
CN(C(=O)Nc1cccc([N+](=O)[O-])c1)c1ccccc1	0	.	.	.	19	.	.
COc1ccc(N2C(=O)[C@@H]3[C@H](C2=O)[C@H]2c4ccccc4C=CN2[C@@H]3C(=O)Nc2ccccc2)cc1	-26	-4	.	-7	44*	20	80*
C#CCOCCOCCOCCNc1nc(N2CCN(C(=O)[C@H]([C@@H](C)CC)n3cc(CCC(=O)O)nn3)CC2)nc(N2CCN(C(=O)[C@H](Cc3ccc(O)cc3)n3cc(CCO)nn3)CC2)n1	1	.	.	.	17	.	.
O=C(NC(=S)NC1CCS(=O)(=O)C1)c1ccccc1 (stereo not given)	1	-3	4	1	8	0	.
CCOC(=O)N1CCN(S(=O)(=O)c2ccc(F)c(C(=O)Nc3cc(C)cc(C)c3)c2)CC1	1	-5	11	7	17	-4	.
CN(c1cccc(NS(=O)(=O)c2cccc([N+](=O)[O-])c2)c1)S(C)(=O)=O	3	7	-2	-2	18	10	.
SMILES	SENP1 FRET inh	SENP7 block	Platelet DG rel	SENP8 block-1	SENP8 block-2	SENP6 block	SENP8 inh conf
COC(=O)c1c(SCC(=O)Nc2ccc(C)c(C)c2)nc(=O)[nH]c1C	-5	-4	-1	1	44*	-1	4
CC(OC(=O)c1cc(S(=O)(=O)N2CCOCC2)ccc1Br)C(=O)N1CCOCC1 (stereo not given)	0	3	.	1	0	5	.
COc1ccc(-c2noc(C3CCCN(C(=O)c4ccccc4OC)C3)n2)cc1OC (stereo not given)	1	-3	0	-9	23	-29	.
Cc1ccc(NC(=O)c2cc3c(s2)CCCC3)cc1	-4	-2	-6	-10	5	11	.
NS(=O)(=O)c1ccc(-c2ccc(/C=C3\SC(=S)N(C4CCS(=O)(=O)C4)C3=O)o2)cc1 (stereo not given)	-35	0	-3	-3	21	9	.
Cc1ccc(N2C(=O)N(CC(=O)Nc3cccc([N+](=O)[O-])c3C)C(=O)C2C)cc1 (stereo not given)	2	-9	-11	-8	8	-20	.
O=C(NCCN1CCN(c2ccccc2)CC1)c1ccc(NC(=O)C2CCCO2)cc1 (stereo not given)	0	-3	3	-9	14	9	.
O=C(CN1CCc2ccccc2C1)N1CCN(S(=O)(=O)c2ccccc2)CC1	-5	0	-3	5	46*	0	6
CCN(CC)CCNC(=O)C(=O)NCC1OCCN1S(=O)(=O)c1ccc(Cl)cc1 (stereo not given)	-1	-5	10	-12	19	-4	.
COc1cc(NCCCNC(C)C)c2nccc(C)c2c1	-17	.	.	.	65*	.	48*
Cc1cc(C)cc(Nc2ccc([N+](=O)[O-])nc2[N+](=O)[O-])c1	0	2	2	1	41*	7	15
CCOC(=O)c1sc(NC(C)=O)cc1C	1	2	8	1	4	-7	.
O=C(Cc1ccc2c(c1)OCO2)NN=Cc1ccc([N+](=O)[O-])o1	-26	-1	.	-14	39*	3	21
Cc1cccc(NC(=O)c2cc(-c3cc(C)cc(C)c3O)n[nH]2)c1	-2	5	-1	-10	6	15	.
Cc1onc(-c2c(Cl)cccc2Cl)c1C(=O)N=S(C)(=O)c1ccccc1 (stereo not given)	2	2	13	-4	41*	-7	8
COc1ccc(NCc2ccc([N+](=O)[O-])s2)c(OC)c1	3	.	.	.	57*	.	78*
COc1ccc(-c2cc(C(F)(F)F)nc(-n3cc(Cl)cn3)n2)cc1	2	-7	6	-10	-330	-6	.
CCOc1ccc(CNC(=O)CCCC(=O)n2nc(C)c3ccccc32)cc1	3	3	1	11	15	0	.
COC(=O)C1=C(N)OC2=C(C(=O)CC(C)(C)C2)C1c1cccs1 (stereo not given)	0	8	-6	-8	7	-10	.

Compound activity (PubChem)
